# In the M2OR odorant receptor database:
# Columns and labels:
# Conditions in all cases: stereoisomer not certain
# [1] = target: T1, OR2A7 (Homo sapiens) (UniProt Q96R45)
# T1 sequence (whole entry): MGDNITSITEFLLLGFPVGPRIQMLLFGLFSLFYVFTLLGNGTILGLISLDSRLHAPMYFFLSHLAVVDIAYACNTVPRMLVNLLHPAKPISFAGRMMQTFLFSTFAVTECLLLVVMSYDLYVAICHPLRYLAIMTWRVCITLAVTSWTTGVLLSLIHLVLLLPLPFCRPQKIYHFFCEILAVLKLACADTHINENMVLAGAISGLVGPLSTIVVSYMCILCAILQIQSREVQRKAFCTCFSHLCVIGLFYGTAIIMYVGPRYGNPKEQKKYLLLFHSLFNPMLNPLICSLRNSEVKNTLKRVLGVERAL
# How it was run: (§1)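 Whether a receptor–molecule pair is responsive (active) rests on the original authors' judgment that its measured signal was statistically different from baseline. Pairs without that judgment are non-responsive (inactive). Sources used varied assay methods, commonly transient luciferase assays in mammalian cell lines.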
# [2] = target: OR2AE1 (Homo sapiens) (UniProt Q8NHA4)
# How it was run: as §1
# [3] = target: OR2AG1 (Homo sapiens) (UniProt Q9H205)
# How it was run: as §1
# [4] = target: OR2AG2 (Homo sapiens) (UniProt A6NM03)
# How it was run: as §1
# [5] = target: OR2AJ1 (Homo sapiens) (UniProt Q8NGZ0)
# How it was run: as §1
# [6] = target: OR2AK2 (Homo sapiens) (UniProt Q8NG84)
# How it was run: as §1
# [7] = target: OR2AP1 (Homo sapiens) (UniProt Q8NGE2)
# How it was run: as §1
# [8] = target: OR2AT4 (Homo sapiens) (UniProt A6NND4)
# How it was run: as §1
# [9] = target: T2, OR2B11 (Homo sapiens) (UniProt Q5JQS5)
# T2 sequence (whole entry): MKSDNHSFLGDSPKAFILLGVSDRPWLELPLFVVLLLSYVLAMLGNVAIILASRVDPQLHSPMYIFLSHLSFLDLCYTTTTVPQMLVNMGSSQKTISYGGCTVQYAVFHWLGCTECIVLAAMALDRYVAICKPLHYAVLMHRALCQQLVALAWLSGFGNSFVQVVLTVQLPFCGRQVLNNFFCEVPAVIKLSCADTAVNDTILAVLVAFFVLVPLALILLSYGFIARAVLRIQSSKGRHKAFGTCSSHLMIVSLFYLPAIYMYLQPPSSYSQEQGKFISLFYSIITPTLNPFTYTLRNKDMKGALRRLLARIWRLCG
# How it was run: as §1
# [10] = target: OR2B2 (Homo sapiens) (UniProt Q9GZK3)
# How it was run: as §1
# [11] = target: OR2B6 (Homo sapiens) (UniProt P58173)
# How it was run: as §1
# [12] = target: T3, OR2C1 (Homo sapiens) (UniProt O95371)
# T3 sequence (whole entry): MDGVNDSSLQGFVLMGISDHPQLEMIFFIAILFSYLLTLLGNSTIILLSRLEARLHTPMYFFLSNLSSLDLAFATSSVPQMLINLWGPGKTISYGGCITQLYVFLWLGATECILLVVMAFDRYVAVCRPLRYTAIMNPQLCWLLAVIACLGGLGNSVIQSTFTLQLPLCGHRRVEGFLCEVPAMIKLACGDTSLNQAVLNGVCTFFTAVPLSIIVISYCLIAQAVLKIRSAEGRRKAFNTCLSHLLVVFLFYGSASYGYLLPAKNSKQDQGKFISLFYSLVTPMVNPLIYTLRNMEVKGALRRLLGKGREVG
# How it was run: as §1
# [13] = target: T4, OR2B3 (Homo sapiens) (UniProt O76000)
# T4 sequence (whole entry): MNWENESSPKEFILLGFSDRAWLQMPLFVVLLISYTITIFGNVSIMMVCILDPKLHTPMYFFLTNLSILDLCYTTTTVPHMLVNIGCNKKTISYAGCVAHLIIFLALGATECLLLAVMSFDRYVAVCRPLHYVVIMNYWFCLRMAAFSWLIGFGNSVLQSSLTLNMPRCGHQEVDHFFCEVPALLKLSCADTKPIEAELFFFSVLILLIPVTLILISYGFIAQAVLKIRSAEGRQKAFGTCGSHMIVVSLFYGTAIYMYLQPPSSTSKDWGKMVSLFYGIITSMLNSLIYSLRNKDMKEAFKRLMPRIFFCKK
# How it was run: as §1
# [14] = test system: OR2A5 I126V A202S A255T
# How it was run: as §1
# [15] = test system: OR2A7
# How it was run: as §1
# [16] = test system: OR2BB
# How it was run: as §1
# Target sequence in this assay (as listed by the source): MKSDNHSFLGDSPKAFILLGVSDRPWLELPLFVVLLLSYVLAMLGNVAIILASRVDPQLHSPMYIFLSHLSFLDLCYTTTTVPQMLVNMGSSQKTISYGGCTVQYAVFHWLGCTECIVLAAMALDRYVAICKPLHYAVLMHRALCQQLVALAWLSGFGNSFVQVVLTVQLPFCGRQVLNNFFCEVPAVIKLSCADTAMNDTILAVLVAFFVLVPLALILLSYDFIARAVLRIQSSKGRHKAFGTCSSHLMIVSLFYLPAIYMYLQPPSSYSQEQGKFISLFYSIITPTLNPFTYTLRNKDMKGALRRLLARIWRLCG
# [17] = test system: OR2BB; remark: listed apart in the source
# How it was run: as §1
# Target sequence in this assay (as listed by the source): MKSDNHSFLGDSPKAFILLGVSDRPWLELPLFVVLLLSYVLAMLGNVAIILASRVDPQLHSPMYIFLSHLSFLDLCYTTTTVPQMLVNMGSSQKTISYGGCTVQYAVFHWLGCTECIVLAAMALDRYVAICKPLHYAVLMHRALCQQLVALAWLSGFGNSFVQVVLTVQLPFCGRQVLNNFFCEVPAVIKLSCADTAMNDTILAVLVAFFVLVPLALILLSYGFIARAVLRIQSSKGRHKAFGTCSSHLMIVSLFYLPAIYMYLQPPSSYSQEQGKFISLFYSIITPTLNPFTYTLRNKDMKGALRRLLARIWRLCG
# [18] = test system: OR2BB; remark: listed apart in the source
# How it was run: as §1
# Target sequence in this assay (as listed by the source): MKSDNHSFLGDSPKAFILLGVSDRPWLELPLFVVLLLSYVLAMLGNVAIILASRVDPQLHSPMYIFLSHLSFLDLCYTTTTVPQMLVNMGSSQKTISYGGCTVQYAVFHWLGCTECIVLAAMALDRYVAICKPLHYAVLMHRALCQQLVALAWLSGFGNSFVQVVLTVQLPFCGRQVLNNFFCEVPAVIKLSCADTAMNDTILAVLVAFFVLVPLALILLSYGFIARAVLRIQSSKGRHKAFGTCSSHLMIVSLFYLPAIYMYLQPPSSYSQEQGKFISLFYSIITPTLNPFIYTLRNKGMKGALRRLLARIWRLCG
# [19] = test system: OR2BB; remark: listed apart in the source
# How it was run: as §1
# Target sequence in this assay (as listed by the source): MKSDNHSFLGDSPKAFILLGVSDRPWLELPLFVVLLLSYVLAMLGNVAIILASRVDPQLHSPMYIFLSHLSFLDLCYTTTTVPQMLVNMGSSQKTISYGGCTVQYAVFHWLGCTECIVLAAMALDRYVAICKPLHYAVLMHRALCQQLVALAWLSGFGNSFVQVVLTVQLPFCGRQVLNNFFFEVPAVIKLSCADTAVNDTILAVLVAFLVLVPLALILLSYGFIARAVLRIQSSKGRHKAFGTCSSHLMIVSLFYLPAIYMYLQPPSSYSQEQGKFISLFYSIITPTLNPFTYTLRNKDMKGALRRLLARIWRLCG
# [20] = test system: OR2BB; remark: listed apart in the source
# How it was run: as §1
# Target sequence in this assay (as listed by the source): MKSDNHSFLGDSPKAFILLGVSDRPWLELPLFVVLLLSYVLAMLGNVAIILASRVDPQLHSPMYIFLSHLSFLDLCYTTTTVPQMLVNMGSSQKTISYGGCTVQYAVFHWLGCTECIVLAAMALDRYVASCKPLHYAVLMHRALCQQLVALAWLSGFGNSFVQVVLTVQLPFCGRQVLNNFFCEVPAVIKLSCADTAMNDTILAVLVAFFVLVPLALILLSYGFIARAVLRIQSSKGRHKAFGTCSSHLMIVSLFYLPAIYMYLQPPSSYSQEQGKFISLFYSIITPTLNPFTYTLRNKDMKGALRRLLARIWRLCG
# 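Further: active if original authors judged signal statistically different from baseline.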
# OR2AG1 (Homo sapiens), sequence (Q9H205 whole entry): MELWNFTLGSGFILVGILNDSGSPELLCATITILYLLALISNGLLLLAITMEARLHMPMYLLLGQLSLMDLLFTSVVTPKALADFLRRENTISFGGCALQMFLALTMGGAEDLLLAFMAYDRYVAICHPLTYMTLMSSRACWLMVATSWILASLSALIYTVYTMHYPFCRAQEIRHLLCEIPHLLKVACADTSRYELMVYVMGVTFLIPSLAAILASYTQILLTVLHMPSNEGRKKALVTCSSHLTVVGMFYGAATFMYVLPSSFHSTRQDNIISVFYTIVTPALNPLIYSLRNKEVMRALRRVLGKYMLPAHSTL
# OR2B6 (Homo sapiens), sequence (P58173 whole entry): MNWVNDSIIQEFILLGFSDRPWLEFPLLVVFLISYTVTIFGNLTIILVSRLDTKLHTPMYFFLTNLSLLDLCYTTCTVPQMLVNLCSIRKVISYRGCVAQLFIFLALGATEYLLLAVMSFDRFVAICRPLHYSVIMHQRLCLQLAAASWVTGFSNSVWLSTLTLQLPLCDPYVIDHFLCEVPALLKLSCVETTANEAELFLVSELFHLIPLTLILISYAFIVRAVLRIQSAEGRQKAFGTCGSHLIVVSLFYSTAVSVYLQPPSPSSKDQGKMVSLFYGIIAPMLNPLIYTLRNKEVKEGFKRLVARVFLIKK
# OR2AT4 (Homo sapiens), sequence (A6NND4 whole entry): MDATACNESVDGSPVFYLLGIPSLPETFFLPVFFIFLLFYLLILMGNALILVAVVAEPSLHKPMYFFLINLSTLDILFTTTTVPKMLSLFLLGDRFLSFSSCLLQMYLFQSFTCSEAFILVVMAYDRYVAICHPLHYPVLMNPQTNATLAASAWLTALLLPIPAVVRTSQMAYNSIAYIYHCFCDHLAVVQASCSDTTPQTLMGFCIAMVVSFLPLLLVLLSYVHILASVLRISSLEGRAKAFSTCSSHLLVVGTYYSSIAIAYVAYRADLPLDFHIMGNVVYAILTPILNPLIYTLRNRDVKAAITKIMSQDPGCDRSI
# OR2AG2 (Homo sapiens), sequence (A6NM03 whole entry): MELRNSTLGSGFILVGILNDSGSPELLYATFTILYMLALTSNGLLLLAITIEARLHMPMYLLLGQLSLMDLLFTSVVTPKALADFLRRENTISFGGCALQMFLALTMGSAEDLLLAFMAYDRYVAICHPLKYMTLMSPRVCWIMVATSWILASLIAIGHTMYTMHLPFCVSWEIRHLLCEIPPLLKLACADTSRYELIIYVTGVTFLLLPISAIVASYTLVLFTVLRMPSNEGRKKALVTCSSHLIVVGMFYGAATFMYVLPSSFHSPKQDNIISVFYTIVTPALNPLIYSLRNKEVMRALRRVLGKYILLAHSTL
# OR2B2 (Homo sapiens), sequence (Q9GZK3 whole entry): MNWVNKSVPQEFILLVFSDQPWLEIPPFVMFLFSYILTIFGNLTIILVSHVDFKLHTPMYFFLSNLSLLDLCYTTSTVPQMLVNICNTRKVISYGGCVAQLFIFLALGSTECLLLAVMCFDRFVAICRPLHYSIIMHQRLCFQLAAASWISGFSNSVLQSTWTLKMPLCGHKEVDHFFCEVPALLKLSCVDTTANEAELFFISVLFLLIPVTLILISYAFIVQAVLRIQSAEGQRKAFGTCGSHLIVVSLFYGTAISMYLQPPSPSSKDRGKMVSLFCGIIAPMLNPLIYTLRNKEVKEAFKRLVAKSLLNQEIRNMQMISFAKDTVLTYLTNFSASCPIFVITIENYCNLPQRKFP
# OR2AE1 (Homo sapiens), sequence (Q8NHA4 whole entry): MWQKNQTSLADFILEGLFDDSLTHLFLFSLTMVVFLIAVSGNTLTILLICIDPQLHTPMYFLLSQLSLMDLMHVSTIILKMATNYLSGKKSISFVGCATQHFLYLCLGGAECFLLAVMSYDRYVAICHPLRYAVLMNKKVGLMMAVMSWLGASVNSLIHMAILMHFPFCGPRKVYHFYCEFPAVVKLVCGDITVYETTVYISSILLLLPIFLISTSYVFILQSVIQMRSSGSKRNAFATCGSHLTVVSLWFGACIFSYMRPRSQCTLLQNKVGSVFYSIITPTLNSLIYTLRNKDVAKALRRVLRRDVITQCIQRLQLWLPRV
# OR2AP1 (Homo sapiens), sequence (Q8NGE2 whole entry): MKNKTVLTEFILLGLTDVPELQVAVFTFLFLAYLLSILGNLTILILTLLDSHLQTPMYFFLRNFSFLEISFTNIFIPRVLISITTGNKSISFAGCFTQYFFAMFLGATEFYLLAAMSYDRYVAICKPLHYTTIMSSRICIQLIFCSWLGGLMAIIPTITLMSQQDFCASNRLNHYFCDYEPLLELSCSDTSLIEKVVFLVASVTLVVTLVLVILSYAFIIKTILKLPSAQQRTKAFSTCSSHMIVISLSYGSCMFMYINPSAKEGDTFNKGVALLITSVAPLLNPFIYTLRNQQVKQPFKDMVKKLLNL
# OR2AK2 (Homo sapiens), sequence (Q8NG84 whole entry): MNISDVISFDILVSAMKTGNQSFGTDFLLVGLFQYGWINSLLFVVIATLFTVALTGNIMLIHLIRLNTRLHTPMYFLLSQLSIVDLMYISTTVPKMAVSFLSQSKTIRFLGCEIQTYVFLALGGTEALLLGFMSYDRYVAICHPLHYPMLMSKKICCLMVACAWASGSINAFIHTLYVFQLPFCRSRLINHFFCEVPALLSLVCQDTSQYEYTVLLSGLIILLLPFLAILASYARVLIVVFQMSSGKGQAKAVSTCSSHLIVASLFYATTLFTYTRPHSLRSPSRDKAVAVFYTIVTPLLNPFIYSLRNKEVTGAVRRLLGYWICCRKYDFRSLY
# OR2A7, sequence (as listed by the source): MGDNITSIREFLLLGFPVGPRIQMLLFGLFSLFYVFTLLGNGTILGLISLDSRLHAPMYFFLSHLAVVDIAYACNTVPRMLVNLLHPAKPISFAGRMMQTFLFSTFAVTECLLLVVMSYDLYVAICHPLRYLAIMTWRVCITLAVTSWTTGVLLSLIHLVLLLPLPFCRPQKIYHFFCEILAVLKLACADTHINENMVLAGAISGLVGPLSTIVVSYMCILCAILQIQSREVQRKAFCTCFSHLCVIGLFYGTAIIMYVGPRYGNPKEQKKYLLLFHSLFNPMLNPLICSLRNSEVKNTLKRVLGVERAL
# OR2AJ1 (Homo sapiens), sequence (Q8NGZ0 whole entry): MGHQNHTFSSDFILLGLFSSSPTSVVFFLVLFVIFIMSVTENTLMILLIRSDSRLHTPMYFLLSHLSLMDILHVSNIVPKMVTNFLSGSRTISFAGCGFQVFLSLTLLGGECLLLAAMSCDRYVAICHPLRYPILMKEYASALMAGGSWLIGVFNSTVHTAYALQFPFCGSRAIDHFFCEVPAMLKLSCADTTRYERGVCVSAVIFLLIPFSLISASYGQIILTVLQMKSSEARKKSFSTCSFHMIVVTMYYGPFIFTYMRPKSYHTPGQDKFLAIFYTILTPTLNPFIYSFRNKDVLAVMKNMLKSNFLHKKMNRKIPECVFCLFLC
smiles,measurement,setting,value
Cc1c([N+](=O)[O-])c(C)c([N+](=O)[O-])c(C(C)(C)C)c1[N+](=O)[O-],odorant receptor agonist call,[1],inactive
same,odorant receptor agonist call,[2],inactive
same,odorant receptor agonist call,[3],inactive
same,odorant receptor agonist call,[4],inactive
same,odorant receptor agonist call,[5],inactive
same,odorant receptor agonist call,[6],inactive
same,odorant receptor agonist call,[7],inactive
same,odorant receptor agonist call,[8],inactive
same,odorant receptor agonist call,[9],inactive
same,odorant receptor agonist call,[10],inactive
same,odorant receptor agonist call,[11],inactive
same,odorant receptor agonist call,[12],inactive
CCC1CCC(=O)O1 (configuration not stated),odorant receptor agonist call,[12],inactive
C=CCc1ccc(OC)cc1,odorant receptor agonist call,[13],inactive
COc1ccc(C=O)cc1,odorant receptor agonist call,[1],inactive
C=CCOC(=O)Cc1ccccc1,odorant receptor agonist call,[14],inactive
same,odorant receptor agonist call,[1],inactive
same,odorant receptor agonist call,[15],inactive
same,odorant receptor agonist call,[2],inactive
same,odorant receptor agonist call,[3],inactive
same,odorant receptor agonist call,[4],inactive
same,odorant receptor agonist call,[6],inactive
same,odorant receptor agonist call,[7],inactive
same,odorant receptor agonist call,[8],inactive
same,odorant receptor agonist call,[9],inactive
same,odorant receptor agonist call,[10],inactive
same,odorant receptor agonist call,[13],inactive
same,odorant receptor agonist call,[11],inactive
same,odorant receptor agonist call,[16],inactive
same,odorant receptor agonist call,[17],inactive
same,odorant receptor agonist call,[12],inactive
O=c1cc(O)c2ccccc2o1,odorant receptor agonist call,[12],inactive
O=CC=Cc1ccccc1,odorant receptor agonist call,[9],active
same,odorant receptor agonist call,[13],inactive
same,odorant receptor agonist call,[16],inactive
same,odorant receptor agonist call,[18],inactive
same,odorant receptor agonist call,[17],inactive
same,odorant receptor agonist call,[19],inactive
same,odorant receptor agonist call,[20],active
Cc1cccc(C)c1,odorant receptor agonist call,[1],inactive
O=Cc1ccccc1,odorant receptor agonist call,[13],inactive
C=CCc1ccccc1,odorant receptor agonist call,[12],inactive
